# In ChEMBL document CHEMBL3627695, “1-Benzyl-2-methyl-3-indolylmethylene barbituric acid derivatives: Anti-cancer agents that target nucleophosmin 1 (NPM1)” (Bioorg Med Chem, 2015):
# What was measured:
# T47D = assay: Anticancer activity against human T47D cells after 48 hrs by sulforhodamine B assay; format: functional
# Procedure, shortened: (§1)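 NCI-60 panel protocol. Compounds were dissolved in DMSO/H2O and tested at five 10-fold concentrations (10⁻⁴ to 10⁻⁸ M) with 48 hr incubation. GI50 is the molar concentration giving a 50% reduction in net cell growth relative to cell numbers on day 0.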
# MDA-MB-468 = assay: Anticancer activity against human MDA-MB-468 cells after 48 hrs by sulforhodamine B assay; format: functional; conditions: MDA-MB-468, 48 h
# Procedure, shortened: (§2)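 NCI-60 human tumour cell line panel. Compounds dissolved in DMSO/H2O and tested at five 10-fold dilutions (10⁻⁴ M to 10⁻⁸ M) for 48 hr. GI50 is the molar concentration giving 50% reduction in net cell growth relative to cell numbers on day 0.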
# SR = assay: Anticancer activity against human SR cells after 48 hrs by sulforhodamine B assay; format: functional; procedure, shortened: as §1
# NCI-H460 = assay: Anticancer activity against human NCI-H460 cells after 48 hrs by sulforhodamine B assay; format: functional; conditions: NCI-H460, 48 h; procedure, shortened: as §2
# UO-31 = assay: Anticancer activity against human UO31 cells after 48 hrs by sulforhodamine B assay; format: functional; conditions: UO-31, 48 h; procedure, shortened: as §1
# SK-MEL-5 = assay: Anticancer activity against human SK-MEL-5 cells after 48 hrs by sulforhodamine B assay; format: functional; conditions: SK-MEL-5, 48 h; procedure, shortened: as §2
# BT-549 = assay: Anticancer activity against human BT549 cells after 48 hrs by sulforhodamine B assay; format: functional; conditions: BT-549, 48 h; procedure, shortened: as §2
# HCT-116 = assay: Anticancer activity against human HCT116 cells after 48 hrs by sulforhodamine B assay; format: functional; conditions: HCT-116, 48 h; procedure, shortened: as §2
# CCRF-CEM = assay: Anticancer activity against human CCRF-CEM cells after 48 hrs by sulforhodamine B assay; format: functional; procedure, shortened: as §2
# SF-268 = assay: Anticancer activity against human SF268 cells after 48 hrs by sulforhodamine B assay; format: functional; conditions: SF-268, 48 h; procedure, shortened: as §2
# Malme-3M = assay: Anticancer activity against human MALME-3M cells after 48 hrs by sulforhodamine B assay; format: functional; procedure, shortened: as §2
# SNB-75 = assay: Anticancer activity against human SNB75 cells after 48 hrs by sulforhodamine B assay; format: functional; conditions: SNB-75, 48 h; procedure, shortened: as §2
# 786-0 = assay: Anticancer activity against human 786-0 cells after 48 hrs by sulforhodamine B assay; format: functional; conditions: 786-0, 48 h; procedure, shortened: as §2
# [1] = Anticancer activity against human RPMI8226 cells after 48 hrs by sulforhodamine B assay; format: functional; conditions: RPMI-8226, 48 h; procedure, shortened: as §2
# MDA-MB-231 = assay: Anticancer activity against human MDA-MB-231 cells after 48 hrs by sulforhodamine B assay; format: functional; conditions: MDA-MB-231, 48 h; procedure, shortened: as §2
# MCF7 = assay: Anticancer activity against human MCF7 cells after 48 hrs by sulforhodamine B assay; format: functional; conditions: MCF7, 48 h; procedure, shortened: as §2
# OVCAR-4 = assay: Anticancer activity against human OVCAR4 cells after 48 hrs by sulforhodamine B assay; format: functional; conditions: OVCAR-4, 48 h; procedure, shortened: as §2
# NCI-H322M = assay: Anticancer activity against human NCI-H322M cells after 48 hrs by sulforhodamine B assay; format: functional; procedure, shortened: as §2
# OVCAR-5 = assay: Anticancer activity against human OVCAR5 cells after 48 hrs by sulforhodamine B assay; format: functional; conditions: OVCAR-5, 48 h; procedure, shortened: as §2
# KM12 = assay: Anticancer activity against human KM12 cells after 48 hrs by sulforhodamine B assay; format: functional; conditions: KM12, 48 h; procedure, shortened: as §2
# A549 = assay: Anticancer activity against human A549/ATCC cells after 48 hrs by sulforhodamine B assay; format: functional; conditions: A549, 48 h; procedure, shortened: as §2
# SNB-19 = assay: Anticancer activity against human SNB19 cells after 48 hrs by sulforhodamine B assay; format: functional; conditions: SNB-19, 48 h; procedure, shortened: as §2
# ACHN = assay: Anticancer activity against human ACHN cells after 48 hrs by sulforhodamine B assay; format: functional; procedure, shortened: as §2
# U-251 = assay: Anticancer activity against human U251 cells after 48 hrs by sulforhodamine B assay; format: functional; conditions: U-251, 48 h; procedure, shortened: as §1
# [2] = Anticancer activity against human COLO205 cells after 48 hrs by sulforhodamine B assay; format: functional; conditions: COLO 205, 48 h; procedure, shortened: as §2
# HL-60(TB) = assay: Anticancer activity against human HL-60(TB) cells after 48 hrs by sulforhodamine B assay; format: functional; conditions: HL-60, 48 h; procedure, shortened: as §2
# [3] = Anticancer activity against human HOP92 cells after 48 hrs by sulforhodamine B assay; format: functional; conditions: HOP-92, 48 h; procedure, shortened: as §2
# HCT-15 = assay: Anticancer activity against human HCT15 cells after 48 hrs by sulforhodamine B assay; format: functional; conditions: HCT-15, 48 h; procedure, shortened: as §2
# [4] = Anticancer activity against human RXF393 cells after 48 hrs by sulforhodamine B assay; format: functional; conditions: RXF 393, 48 h; procedure, shortened: as §2
# UACC-257 = assay: Anticancer activity against human UACC257 cells after 48 hrs by sulforhodamine B assay; format: functional; conditions: UACC-257, 48 h; procedure, shortened: as §1
# [5] = Anticancer activity against human HCC2998 cells after 48 hrs by sulforhodamine B assay; format: functional; conditions: HCC 2998, 48 h; procedure, shortened: as §2
# DU-145 = assay: Anticancer activity against human DU145 cells after 48 hrs by sulforhodamine B assay; format: functional; conditions: DU-145, 48 h; procedure, shortened: as §2
# SK-MEL-2 = assay: Anticancer activity against human SK-MEL-2 cells after 48 hrs by sulforhodamine B assay; format: functional; conditions: SK-MEL-2, 48 h; procedure, shortened: as §2
# TK-10 = assay: Anticancer activity against human TK10 cells after 48 hrs by sulforhodamine B assay; format: functional; conditions: TK-10, 48 h; procedure, shortened: as §1
# A498 = assay: Anticancer activity against human A498 cells after 48 hrs by sulforhodamine B assay; format: functional; conditions: A498, 48 h; procedure, shortened: as §2
# NCI-H522 = assay: Anticancer activity against human NCI-H522 cells after 48 hrs by sulforhodamine B assay; format: functional; conditions: NCI-H522, 48 h; procedure, shortened: as §2
# [6] = Anticancer activity against human Hs 578T cells after 48 hrs by sulforhodamine B assay; format: functional; procedure, shortened: as §2
# CAKI-1 = assay: Anticancer activity against human Caki1 cells after 48 hrs by sulforhodamine B assay; format: functional; conditions: CAKI-1, 48 h; procedure, shortened: as §2
# M14 = assay: Anticancer activity against human M14 cells after 48 hrs by sulforhodamine B assay; format: functional; conditions: M14, 48 h; procedure, shortened: as §2
# SN12C = assay: Anticancer activity against human SN12C cells after 48 hrs by sulforhodamine B assay; format: functional; procedure, shortened: as §2
# K562 = assay: Anticancer activity against human K562 cells after 48 hrs by sulforhodamine B assay; format: functional; conditions: K562, 48 h; procedure, shortened: as §2
# [7] = Anticancer activity against human NCI-ADR-RES cells after 48 hrs by sulforhodamine B assay; format: functional; procedure, shortened: as §2
# [8] = Anticancer activity against human MOLT4 cells after 48 hrs by sulforhodamine B assay; format: functional; conditions: MOLT-4, 48 h; procedure, shortened: as §2
# [9] = Anticancer activity against human OCI-AML3 cells expressing mutant NPM1 assessed as apoptosis for 48 hrs by annexin-V and TO-PRO3 staining based flow cytometry; format: functional, cell-based; conditions: OCI-AML-3, 48 h
# Procedure, shortened: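 OCI-AML3 cells (NPM1c+) in logarithmic growth, passaged 2–3 times weekly. Cells were exposed to the indicated compound concentrations for 48 hr, then stained with annexin V and TO-PRO 3. Percent apoptotic cells was read by flow cytometry. AP50 is the concentration at which 50% of cells undergo apoptosis.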
# HT-29 = assay: Anticancer activity against human HT-29 cells after 48 hrs by sulforhodamine B assay; format: functional; conditions: HT-29, 48 h; procedure, shortened: as §2
# IGROV-1 = assay: Anticancer activity against human IGROV1 cells after 48 hrs by sulforhodamine B assay; format: functional; conditions: IGROV-1, 48 h; procedure, shortened: as §2
# OVCAR-3 = assay: Anticancer activity against human OVCAR3 cells after 48 hrs by sulforhodamine B assay; format: functional; conditions: OVCAR-3, 48 h; procedure, shortened: as §2
# HOP-62 = assay: Anticancer activity against human HOP62 cells after 48 hrs by sulforhodamine B assay; format: functional; conditions: HOP-62, 48 h; procedure, shortened: as §2
# SW-620 = assay: Anticancer activity against human SW620 cells after 48 hrs by sulforhodamine B assay; format: functional; conditions: SW-620, 48 h; procedure, shortened: as §1
# NCI-H226 = assay: Anticancer activity against human NCI-H226 cells after 48 hrs by sulforhodamine B assay; format: functional; conditions: NCI-H226, 48 h; procedure, shortened: as §2
# SK-MEL-28 = assay: Anticancer activity against human SK-MEL-28 cells after 48 hrs by sulforhodamine B assay; format: functional; conditions: SK-MEL-28, 48 h; procedure, shortened: as §2
# MDA-MB-435 = assay: Anticancer activity against human MDA-MB-435 cells after 48 hrs by sulforhodamine B assay; format: functional; conditions: MDA-MB-435, 48 h; procedure, shortened: as §2
# OVCAR-8 = assay: Anticancer activity against human OVCAR8 cells after 48 hrs by sulforhodamine B assay; format: functional; conditions: OVCAR-8, 48 h; procedure, shortened: as §2
# [10] = Anticancer activity against human LOXIMVI cells after 48 hrs by sulforhodamine B assay; format: functional; conditions: LOX IMVI; procedure, shortened: as §2
# [11] = Anticancer activity against human SF295 cells after 48 hrs by sulforhodamine B assay; format: functional; conditions: SF-295, 48 h; procedure, shortened: as §2
# [12] = Anticancer activity against human SF539 cells after 48 hrs by sulforhodamine B assay; format: functional; conditions: SF-539, 48 h; procedure, shortened: as §2
# SK-OV-3 = assay: Anticancer activity against human SKOV3 cells after 48 hrs by sulforhodamine B assay; format: functional; conditions: SK-OV-3, 48 h; procedure, shortened: as §2
smiles,measurement,setting,value
Cc1c(C=C2C(=O)NC(=S)NC2=O)c2ccccc2n1Cc1ccccc1,GI50,T47D,1900 nM
same,GI50,MDA-MB-468,510 nM
same,GI50,SR,340 nM
same,GI50,NCI-H460,980 nM
same,GI50,UO-31,880 nM
same,GI50,SK-MEL-5,1370 nM
same,GI50,BT-549,1600 nM
same,GI50,HCT-116,890 nM
same,GI50,CCRF-CEM,590 nM
same,GI50,SF-268,1260 nM
same,GI50,Malme-3M,2310 nM
same,GI50,SNB-75,1510 nM
same,GI50,786-0,1580 nM
same,GI50,[1],350 nM
same,GI50,MDA-MB-231,1340 nM
same,GI50,MCF7,700 nM
same,GI50,OVCAR-4,1240 nM
same,GI50,NCI-H322M,1630 nM
same,GI50,OVCAR-5,1750 nM
same,GI50,KM12,950 nM
same,GI50,A549,1850 nM
same,GI50,SNB-19,1310 nM
same,GI50,ACHN,1370 nM
same,GI50,U-251,1160 nM
same,GI50,[2],1330 nM
same,GI50,HL-60(TB),290 nM
same,GI50,[3],400 nM
same,GI50,HCT-15,1300 nM
same,GI50,[4],1230 nM
same,GI50,UACC-257,1410 nM
same,GI50,[5],1180 nM
same,GI50,DU-145,1310 nM
same,GI50,SK-MEL-2,2080 nM
same,GI50,TK-10,1470 nM
same,GI50,A498,1560 nM
same,GI50,NCI-H522,1850 nM
same,GI50,[6],510 nM
same,GI50,CAKI-1,1570 nM
same,GI50,M14,1400 nM
same,GI50,SN12C,1150 nM
same,GI50,K562,1260 nM
same,GI50,[7],1890 nM
same,GI50,[8],1710 nM
same,AC50,[9],3310 nM
same,GI50,HT-29,1370 nM
same,GI50,IGROV-1,970 nM
same,GI50,OVCAR-3,1180 nM
same,GI50,HOP-62,1090 nM
same,GI50,SW-620,1240 nM
same,GI50,NCI-H226,1880 nM
same,GI50,SK-MEL-28,1660 nM
same,GI50,MDA-MB-435,1150 nM
same,GI50,OVCAR-8,1130 nM
same,GI50,[10],530 nM
same,GI50,[11],930 nM
same,GI50,[12],1140 nM
same,GI50,SK-OV-3,1890 nM
